Reference: paper PMC9306949 (Clinical Pharmacology in Drug Development, 2022)
Entries after “also recorded” stand apart in the source; their conditions may differ. Where two headings read alike, the source gives them in different places. Marks after values point to notes of the source that are not given here.

How the values were obtained:
[1] = cited from earlier work
MIC‐1 [2] = experiment: Serum MIC-1 pharmacodynamics; format: in vivo, human; settings: for P, baseline predose MIC‐1 concentration / MIC‐1 %CFBC24 (percent change from predose concentration at 24 hours) / MIC‐1 %CFBCmax (percent change from predose concentration at Cmax) / MIC‐1 AUC0‐24 / MIC‐1 AUC0‐inf / MIC‐1 AUC0‐t / MIC‐1 C24 / MIC‐1 FoldC24 (C24/P): serum, mean (%CV)
[3] = monoprotic carboxylic acid; cited from earlier work
[4] = Safety: treatment-emergent adverse events; format: in vivo, human
[5] = cited from earlier work; remark: listed apart in the source
[6] = format: in vivo, human; settings: for exposure in UGT1A1*28 heterozygous poor metabolizers (6/7 TA repeats) vs WT (6/6 TA repeats): Treatment A, n = 16 vs n = 12; for C24: mean (%CV)
[7] = cited from earlier work; remark: listed apart in the source
[8] = cynomolgus macaques; cited from earlier work
[9] = Urine excretion of navtemadlin and M1; format: in vivo, human
[10] = physiologically based PK modeling; cited from earlier work
[11] = system: T, B, and natural killer lymphocytes in peripheral blood; experiment: Immunophenotyping of whole blood; format: in vivo, human; settings: periods 1 and 4; absolute counts and percentages
How it was run: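 Healthy adults took single 60-mg oral doses of the test compound. Whole blood (K2EDTA) was drawn at screening, predose on day 1 of periods 1 and 4, and on day 5 (96 h postdose). A validated GLP flow cytometry method gave absolute counts and percentages of peripheral T, B and NK lymphocytes.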

MIC‐1 [12] = settings: patients with solid tumors/MM and AML; cited from earlier work
[13] = Treatment A: 60 mg new tablet fasted
[14] = Treatment B: 60 mg new tablet fed
[15] = Treatment C: 60 mg old tablet fasted
[16] = single 60-mg doses, healthy subjects
[17] = period 1 (old tablet fasted), 0-48 h urine

In the case of `CC(C)[C@@H](CS(=O)(=O)C(C)C)N1C(=O)[C@@](C)(CC(=O)O)C[C@H](c2cccc(Cl)c2)[C@H]1c1ccc(Cl)cc1` [Navtemadlin], the “dose dependence of exposure” value ([1]; dose range of 15 mg to 480 mg) is listed as “linear”, the “apparent oral central volume of distribution” value ([1]; patients with solid tumors) is listed as 62.9 L and the “pharmacodynamic half‐life of MIC‐1 serum elevations” value (MIC‐1 [2]; 60‐mg dose, healthy subjects) is listed as > 20 h. For the same compound, the “correlation navtemadlin AUC0‐t vs MIC‐1 AUC0‐t, intercept” value (MIC‐1 [2]; Treatment A, AUC in nM • h) was 1.97, the “correlation navtemadlin AUC0‐t vs MIC‐1 AUC0‐t, slope” value (MIC‐1 [2]; Treatment A, AUC in nM • h) was 0.0006 and the “P, baseline predose MIC‐1 concentration” value (MIC‐1 [2]; Treatment A: 60 mg new tablet fasted (periods 2-4)) was 170 (119.8); 60 pg/mL. For the same compound, the “MIC‐1 %CFBC24 (percent change from predose concentration at 24 hours)” value (MIC‐1 [2]; [13]) was 2297 (101); 60%, the “MIC‐1 %CFBCmax (percent change from predose concentration at Cmax)” value (MIC‐1 [2]; [13]) was 3759 (103.5); 60% and the “MIC‐1 AUC0‐24” value (MIC‐1 [2]; [13]) was 32743 (49.4); 60 pg • h/mL. The “MIC‐1 AUC0‐inf” value (MIC‐1 [2]; [13]) was 96215 (51.9); 31 pg • h/mL, the “MIC‐1 AUC0‐t” value (MIC‐1 [2]; [13]) was 89409 (48.7); 60 pg • h/mL and the “MIC‐1 C24” value (MIC‐1 [2]; [13]) was 1318 (50.5); 60 pg/mL. For the same compound, the “MIC‐1 FoldC24 (C24/P)” value (MIC‐1 [2]; [13]) was 24.0 (96.8); 60, the “P, baseline predose MIC‐1 concentration” value (MIC‐1 [2]; Treatment B: 60 mg new tablet fed (periods 2-4)) was 214 (133.2); 30 pg/mL and the “MIC‐1 %CFBC24 (percent change from predose concentration at 24 hours)” value (MIC‐1 [2]; [14]) was 1778 (115.5); 30%. For the same compound, the “MIC‐1 %CFBCmax (percent change from predose concentration at Cmax)” value (MIC‐1 [2]; [14]) was 2684 (115.7); 30%, the “MIC‐1 AUC0‐24” value (MIC‐1 [2]; [14]) was 29820 (52.7); 30 pg • h/mL and the “MIC‐1 AUC0‐inf” value (MIC‐1 [2]; [14]) was 67607 (35.1); 16 pg • h/mL. The “MIC‐1 AUC0‐t” value (MIC‐1 [2]; [14]) was 81332 (54.2); 30 pg • h/mL, the “MIC‐1 C24” value (MIC‐1 [2]; [14]) was 1209 (47.7); 30 pg/mL and the “MIC‐1 FoldC24 (C24/P)” value (MIC‐1 [2]; [14]) was 18.8 (109.4); 30. For the same compound, the “P, baseline predose MIC‐1 concentration” value (MIC‐1 [2]; Treatment C: 60 mg old tablet fasted (period 1)) was 505 (41); 30 pg/mL, the “MIC‐1 %CFBC24 (percent change from predose concentration at 24 hours)” value (MIC‐1 [2]; [15]) was 139 (61.8); 30% and the “MIC‐1 %CFBCmax (percent change from predose concentration at Cmax)” value (MIC‐1 [2]; [15]) was 393 (62.5); 30%. For the same compound, the “MIC‐1 AUC0‐24” value (MIC‐1 [2]; [15]) was 34365 (53.4); 30 pg • h/mL, the “MIC‐1 AUC0‐inf” value (MIC‐1 [2]; [15]) was 110915 (30.5); 4 pg • h/mL and the “MIC‐1 AUC0‐t” value (MIC‐1 [2]; [15]) was 91175 (38.5); 30 pg • h/mL. The “MIC‐1 C24” value (MIC‐1 [2]; [15]) was 1144 (38.4); 30 pg/mL, the “MIC‐1 FoldC24 (C24/P)” value (MIC‐1 [2]; [15]) was 2.39 (36); 30 and the pKa [3] was 4.35. For the same compound, the “All TEAEs: Number of Subjects with TEAE” value ([4]; Treatment A (Combined): new tablet fasted) was 5, the “All TEAEs: Number of Subjects with TEAE” value ([4]; Treatment B: new tablet fed) was 2 and the “All TEAEs: Number of Subjects with TEAE” value ([4]; Treatment C: old tablet fasted (period 1)) was “Nine”. The “incidence of constipation (TEAE)” value ([4]; occurred only with treatment C (old tablet, fasted)) was 13%, the “incidence of headache (TEAE)” value ([4]; occurred with all treatments A, B, and C) was 10% and the “TEAE related to navtemadlin” value ([4]; reported once, treatment B (new tablet fed)) was “Headache”. For the same compound, the “discontinuations due to adverse events” value [4, 16] was “without any discontinuations; also recorded: no subject discontinued due to an AE”, the “serious adverse events or deaths” value [4, 16] was “No serious adverse events or deaths occurred; also recorded: No deaths or serious AEs occurred” and the “severity of adverse events” value [4, 16] was “mild”. The “protein‐bound” value [5] was 97.5%, the “delay of tmax after a meal” value ([6]; B vs A: new tablet fed vs fasted) was 1 h and the “exposure in UGT1A1*28 heterozygous poor metabolizers (6/7 TA repeats) vs WT (6/6 TA repeats)” value [6] was “slightly lower”. The “exposure in UGT1A1*28 heterozygous poor metabolizers (6/7 TA repeats) vs WT (6/6 TA repeats)” value ([6]; listed as navtemadlin) was “generally comparable”, the “time of second peak after dosing (enterohepatic recirculation)” value ([6]; all 3 treatments) was “around 10 hours” and the tmax ([6]; human, plasma, oral, 60 mg) was 2.01 h. For the same compound, the “PK in H. pylori–positive vs H. pylori–negative subjects” value ([6]; n = 12 positive vs n = 18 negative) was “not markedly different; also recorded: not markedly affected”, the “decrease in extent of exposure (AUC0‐24, AUC0‐t, AUC0‐inf) with a high‐fat meal” value ([6]; new tablet fed vs fasted) was 12% to 18% and the “intersubject variability, AUC0‐24 %CV” value ([6]; new tablet, fasted) was 55%. The “intersubject variability, Cmax %CV” value ([6]; new tablet, fasted) was 66%, the “difference in median tmax between fed and fasted conditions, significance” value ([6]; new tablet, Wilcoxon signed-rank, alpha level of 0.1) was “statistically significant” and the C24 ([6]; plasma, Treatment A: 60-mg new tablet, fasted) was 37.4 (83.9); 60 ng/mL. The C24 ([6]; plasma, Treatment B: 60-mg new tablet, fed (high-fat meal)) was 29.3 (83.3); 30 ng/mL, the C24 ([6]; plasma, Treatment C: 60-mg old tablet, fasted) was 29.3 (83.6); 30 ng/mL and the “intrasubject variability of PK parameters” value ([6]; reference formulation: new tablet, fasted) was < 30%. For the same compound, the “tmax, difference of medians (90%CI)” value ([6]; test-reference: B (new tablet fed) minus A (new tablet fasted)) was 0.5 (0.004‐0.9) ^e , ^f h, the “tmax, difference of medians (90%CI)” value ([6]; test-reference: C (old tablet fasted) minus A (new tablet fasted)) was 0.1 (–0.3 to 0.6) ^e , ^f h and the “solubility, pH dependence” value [7] was “increases with increasing pH”. For the same compound, the urinary excretion route [8] was “minor excretion route”, the “mean amount excreted in urine” value [9, 17] was 12.1 µg and the “mean fraction of dose excreted in urine” value [9, 17] was 0.02%. The urine excretion ([9]; single 60-mg dose, healthy subjects) was “negligible”, the fraction absorbed [10] was ~100% and the “lymphocyte subsets and monocytes, postdose (96 hours) vs predose” value [11] was “did not differ”. For the same compound, the “effect on serum PD marker MIC‐1” value (MIC‐1 [12]) was “dose‐ and plasma concentration–dependent increases”.
